Results reported in ChEMBL document CHEMBL2016520, “Design, synthesis, molecular docking and biological evaluation of new dithiocarbamates substituted benzimidazole and chalcones as possible chemotherapeutic agents” (Bioorg Med Chem Lett, 2012).

System: Cicer arietinum
Assay: Antimitotic activity against chick pea seeds assessed as inhibition of germinating root growth after 7 days
Format: functional, organism-based
Conditions: 168 h
In short: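 Seeds germinated in Petri dishes on filter paper for 7 days, with the paper moistened every 24 h with drug solution. One dish held DMSO as control and one held cisplatin as the standard. Radicle length was measured in cm on day 7, and percent growth inhibition was calculated against the mean of the DMSO-treated control.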

Structure (SMILES)	IC50 [nM]
O=C(CC(SC(=S)N1CCCCC1)c1ccccc1)c1ccccc1 (stereo not drawn)	1850
S=C(SCc1nc2ccccc2[nH]1)N1CCCCC1	1660
CCCNC(=S)SCc1nc2ccccc2[nH]1	2290
CN(C)C(=S)SCc1nc2ccccc2[nH]1	2120
O=C(CC(SC(=S)N1CCOCC1)c1ccccc1)c1ccccc1 (stereo not drawn)	1650
S=C(SCc1nc2ccccc2[nH]1)N1CCOCC1	1890
CCN(CC)C(=S)SC(CC(=O)c1ccccc1)c1ccccc1 (stereo not drawn)	1840
CCN(CC)C(=S)SCc1nc2ccccc2[nH]1	1860
S=C(SCc1nc2ccccc2[nH]1)N1CCCC1	1800
CN(C)C(=S)SC(CC(=O)c1ccccc1)c1ccccc1 (stereo not drawn)	2430
CCCCNC(=S)SCc1nc2ccccc2[nH]1	2110
O=C(CC(SC(=S)N1CCCC1)c1ccccc1)c1ccccc1 (stereo not drawn)	1670
O=C(CC(SC(=S)Nc1nc2ccccc2s1)c1ccccc1)c1ccccc1 (stereo not drawn)	1520
